Laboratory results taken from ChEMBL document CHEMBL1121685, “Development of new mitomycin C and porfiromycin analogues” (J Med Chem, 1981).

Legend:
Mus musculus [1] = species: Mus musculus; assay: Degree of leukopenia produced by compound is assessed form Percent change in white cells on days 5; type: functional
Procedure, shortened: (§1)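 BDG₁ male mice received a single ip dose on day 0. The dose series topped out at the LD₅₀ level, or at twice the optimal dose for some agents. Total white blood cell count was taken on days 3, 5 and 7 and expressed as % change from untreated controls. Significance was set at p ≤ 0.05 or p ≤ 0.01.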

Mus musculus [2] = species: Mus musculus; assay: Half-wave potential produced by the compound at their optimal dose; type: functional; parameters: unit not given here
Mus musculus [3] = assay: Effect of compound on total white blood cell count in BDG1 male mice, after intraperitoneal administration at a dose of 9.8 mg/kg on day 7; type: functional
Procedure, shortened: (§2)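 Single ip dose given on day 0 to BDG₁ male mice. Total white blood cell count measured on days 3, 5 and 7, expressed as % change from control. Highest dose was at the LD₅₀, or at twice the optimal dose where so footnoted. Significance reported at p ≤ 0.05 and p ≤ 0.01. D marks death of one or more mice.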

Mus musculus [4] = assay: Effect of compound on total white blood cell count in BDG1 male mice, after intraperitoneal administration at a dose of 5.5 mg/kg on day 3; type: functional; procedure, shortened: as §2
Mus musculus [5] = assay: Effect of compound on total white blood cell count in BDG1 male mice, after intraperitoneal administration at a dose of 5.5 mg/kg on day 5; type: functional; procedure, shortened: as §2
Mus musculus [6] = assay: Effect of compound on total white blood cell count in BDG1 male mice, after intraperitoneal administration at a dose of 5.5 mg/kg on day 7; type: functional; procedure, shortened: as §2
Mus musculus [7] = assay: Effect of compound on total white blood cell count in BDG1 male mice, after intraperitoneal administration at a dose of 7.4 mg/kg on day 5; type: functional; procedure, shortened: as §2
Mus musculus [8] = assay: Effect of compound on total white blood cell count in BDG1 male mice, after intraperitoneal administration at a dose of 7.4 mg/kg on day 7; type: functional; procedure, shortened: as §2
Mus musculus [9] = assay: Effect of compound on total white blood cell count in BDG1 male mice, after intraperitoneal administration at a dose of 9.8 mg/kg on day 3; type: functional; procedure, shortened: as §2
Mus musculus [10] = assay: Effect of compound on total white blood cell count in BDG1 male mice, after intraperitoneal administration at a dose of 9.8 mg/kg on day 5; type: functional; procedure, shortened: as §2
Mus musculus [11] = assay: Minimum effective dose that show activity against P-388 murine leukemia cells in CDF1 female mice, after intraperitoneal administration (optimal dose is 3.2 mg/kg); type: functional; details: P388, ip, read-out: MED
Procedure, shortened: (§3)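 10⁶ P-388 ascites cells implanted ip in CDF₁ female mice. Six mice per dose, 10 saline-injected controls, and a concurrent mitomycin C reference group. %T/C = median survival time of treated/control × 100. MED is the lowest dose giving %T/C > 125. Therapeutic ratio = optimal dose/MED.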

Mus musculus [12] = assay: Antitumor activity against P-388 murine leukemia cells in CDF1 female mice after intraperitoneal administration at the specified optimal dose of 3.2 mg/kg; type: functional
[13] = Therapeutic ratio is expressed as ratio of optimal dose and minimum effective dose; type: ADME; details: mouse; read-out: TR; procedure, shortened: as §3
Mus musculus [14] = assay: Effect of compound on total white blood cell count in BDG1 male mice, after intraperitoneal administration at a dose of 7.4 mg/kg on day 3; type: functional; procedure, shortened: as §2
Mus musculus [15] = assay: Effect of compound on total white blood cell count in BDG1 male mice, after intraperitoneal administration at a dose of 1.27 mg/kg on day 7; type: functional; procedure, shortened: as §1
Mus musculus [16] = assay: Effect of compound on total white blood cell count in BDG1 male mice, after intraperitoneal administration at a dose of 1.27 mg/kg on day 3; type: functional; procedure, shortened: as §1
Mus musculus [17] = assay: Effect of compound on total white blood cell count in BDG1 male mice, after intraperitoneal administration at a dose of 1.69 mg/kg on day 3; type: functional; procedure, shortened: as §1
Mus musculus [18] = assay: Effect of compound on total white blood cell count in BDG1 male mice, after intraperitoneal administration at a dose of 1.69 mg/kg on day 7; type: functional; procedure, shortened: as §1
Mus musculus [19] = assay: Effect of compound on total white blood cell count in BDG1 male mice, after intraperitoneal administration at a dose of 1.69 mg/kg on day 5; type: functional; procedure, shortened: as §1
Mus musculus [20] = species: Mus musculus; assay: Degree of leukopenia produced by compound is assessed form Percent change in white cells on day 3; type: functional; procedure, shortened: as §1
Mus musculus [21] = assay: Effect of compound on total white blood cell count in BDG1 male mice, after intraperitoneal administration at a dose of 2.25 mg/kg on day 7; type: functional
Procedure, shortened: (§4)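 Single ip dose given on day 0 to BDG1 male mice over a descending dose series. Total white blood cell count is expressed as % change from untreated control on days 3, 5 and 7. Significance is flagged at p ≤ 0.05 and p ≤ 0.01.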

Mus musculus [22] = assay: Effect of compound on total white blood cell count in BDG1 male mice, after intraperitoneal administration at a dose of 2.25 mg/kg on day 3; type: functional; procedure, shortened: as §4
Mus musculus [23] = assay: Effect of compound on total white blood cell count in BDG1 male mice, after intraperitoneal administration at a dose of 2.25 mg/kg on day 5; type: functional; procedure, shortened: as §4
Mus musculus [24] = assay: Effect of compound on total white blood cell count in BDG1 male mice, after intraperitoneal administration at a dose of 1.27 mg/kg on day 5; type: functional; procedure, shortened: as §1
Mus musculus [25] = assay: Effect of compound on total white blood cell count in BDG1 male mice, after intraperitoneal administration at a dose of 3 mg/kg on day 3; type: functional; procedure, shortened: as §4
Mus musculus [26] = assay: Effect of compound on total white blood cell count in BDG1 male mice, after intraperitoneal administration at a dose of 3 mg/kg on day 5; type: functional; procedure, shortened: as §4
Mus musculus [27] = assay: Effect of compound on total white blood cell count in BDG1 male mice, after intraperitoneal administration at a dose of 3 mg/kg on day 7; type: functional; procedure, shortened: as §4
Mus musculus [28] = assay: Effect of compound on total white blood cell count in BDG1 male mice, after intraperitoneal administration at a dose of 4.22 mg/kg on day 3; type: functional
Mus musculus [29] = assay: Effect of compound on total white blood cell count in BDG1 male mice, after intraperitoneal administration at a dose of 4.22 mg/kg on day 5; type: functional
Mus musculus [30] = assay: Effect of compound on total white blood cell count in BDG1 male mice, after intraperitoneal administration at a dose of 4.22 mg/kg on day 7; type: functional
Mus musculus [31] = assay: Effect of compound on total white blood cell count in BDG1 male mice, after intraperitoneal administration at a dose of 3.16 mg/kg on day 3; type: functional
Mus musculus [32] = assay: Effect of compound on total white blood cell count in BDG1 male mice, after intraperitoneal administration at a dose of 3.16 mg/kg on day 5; type: functional
Mus musculus [33] = assay: Effect of compound on total white blood cell count in BDG1 male mice, after intraperitoneal administration at a dose of 3.16 mg/kg on day 7; type: functional
Mus musculus [34] = assay: Effect of compound on total white blood cell count in BDG1 male mice, after intraperitoneal administration at a dose of 5.63 mg/kg on day 5; type: functional
Mus musculus [35] = assay: Effect of compound on total white blood cell count in BDG1 male mice, after intraperitoneal administration at a dose of 5.63 mg/kg on day 7; type: functional
Mus musculus [36] = assay: Effect of compound on total white blood cell count in BDG1 male mice, after intraperitoneal administration at a dose of 5.63 mg/kg on day 3; type: functional
Mus musculus [37] = assay: Effect of compound on total white blood cell count in BDG1 male mice, after intraperitoneal administration at a dose of 7.5 mg/kg on day 3; type: functional
Mus musculus [38] = assay: Effect of compound on total white blood cell count in BDG1 male mice, after intraperitoneal administration at a dose of 7.5 mg/kg on day 5; type: functional
Mus musculus [39] = assay: Effect of compound on total white blood cell count in BDG1 male mice, after intraperitoneal administration at a dose of 7.5 mg/kg on day 7; type: functional
Mus musculus [40] = assay: Number of tumored survivors, 45 days after administration of compound at a dose of 1 mg/kg/day in mice; type: functional
Mus musculus [41] = assay: Number of tumored survivors, 45 days after administration of compound at a dose of 8 mg/kg/day in mice; type: functional
Mus musculus [42] = assay: Activity of compound dose of 4 mg/kg/day against Murine B-16 Melanocarcinoma in mice; type: functional
Mus musculus [43] = assay: Activity of compound dose of 8 mg/kg/day against Murine B-16 Melanocarcinoma in mice; type: functional
Mus musculus [44] = assay: Activity of compound dose of 0.5 mg/kg/day against Murine B-16 Melanocarcinoma in mice; type: functional
Mus musculus [45] = assay: Activity of compound dose of 1 mg/kg/day against Murine B-16 Melanocarcinoma in mice; type: functional
Mus musculus [46] = assay: Number of cured survivors, 45 days after administration of compound at a dose of 1 mg/kg/day in mice; type: functional
Mus musculus [47] = assay: Activity of compound dose of 2 mg/kg/day against Murine B-16 Melanocarcinoma in mice; type: functional

SMILES: COC12[C@@H]3N[C@@H]3CN1C1=C(C(=O)C(Nc3cccnc3)=C(C)C1=O)[C@@H]2COC(N)=O (stereo not given in full)
- Change (Mus musculus [1]): -33%
- E1/2 (Mus musculus [2]): -0.31
- Change (Mus musculus [3]): 24%
- Change (Mus musculus [4]): -41%
- Change (Mus musculus [5]): -24%
- Change (Mus musculus [6]): -14%
- Change (Mus musculus [7]): -46%
- Change (Mus musculus [8]): -0.2%
- Change (Mus musculus [9]): -36%
- Change (Mus musculus [10]): -42%
- minimal effective dose (Mus musculus [11]): < 0.2 mg/kg
- T/C (Mus musculus [12]): 211%
- selectivity ratio [13]: > 16
- Change (Mus musculus [14]): -43%

SMILES: COC12[C@@H]3N[C@@H]3CN1C1=C(C(=O)C(N3CC3C)=C(C)C1=O)[C@@H]2COC(N)=O (stereo not given in full)
- Change (Mus musculus [15]): 18%
- Change (Mus musculus [16]): -16%
- Change (Mus musculus [17]): -24%
- Change (Mus musculus [18]): 3%
- Change (Mus musculus [19]): -5%
- Change (Mus musculus [20]): -24%
- Change (Mus musculus [21]): -6%
- Change (Mus musculus [22]): -36%
- Change (Mus musculus [23]): -32%
- E1/2 (Mus musculus [2]): -0.32
- Change (Mus musculus [24]): -5%
- Change (Mus musculus [25]): -37%
- Change (Mus musculus [26]): -39%
- Change (Mus musculus [27]): -12%
- minimal effective dose (Mus musculus [11]): 0.1 mg/kg
- T/C (Mus musculus [12]): 233%
- selectivity ratio [13]: 32

SMILES: CO[C@@]12[C@H](COC(N)=O)C3=C(C(=O)C(C)=C(N)C3=O)N1C[C@@H]1N[C@@H]12 [MITOMYCIN]
- Change (Mus musculus [20]): -42%
- E1/2 (Mus musculus [2]): -0.45
- Change (Mus musculus [28]): -55%
- Change (Mus musculus [29]): -53%
- Change (Mus musculus [30]): -1%
- Change (Mus musculus [31]): -48%
- Change (Mus musculus [32]): -42%
- Change (Mus musculus [33]): -38%
- Change (Mus musculus [34]): -58%
- Change (Mus musculus [35]): -26%
- Change (Mus musculus [36]): -57%
- Change (Mus musculus [37]): -58%
- Change (Mus musculus [38]): -67%
- Change (Mus musculus [39]): -53%
- minimal effective dose (Mus musculus [11]): 0.2 mg/kg
- Survivors (Mus musculus [40]): 1
- Survivors (Mus musculus [41]): 1
- T/C (Mus musculus [42]): 193%
- T/C (Mus musculus [43]): 164%
- T/C (Mus musculus [12]): 178%
- T/C (Mus musculus [44]): 122%
- T/C (Mus musculus [45]): 136%
- Survivors (Mus musculus [46]): 1
- T/C (Mus musculus [47]): 159%
